The record followed here is ChEMBL document CHEMBL1133551, “Non-depolarizing neuromuscular blocking activity of bisquaternary amino di- and tripeptide derivatives” (J Med Chem, 2000).

Experiment [1] deals with Felis catus. The experiment can be described thus: Inhibition of stimulated vagus nerve-induced bradycardia in anesthetized cats. Format: functional. In outline: (§1)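 Anesthetized cats. Every 100 s the vagus nerve was stimulated for 10 s at 2-5 Hz to evoke bradycardia, and the cervical sympathetic nerve was stimulated to evoke nictitating membrane contraction. Near the end of experiments, logarithmically increasing iv doses were given at 100-s intervals. Doses giving 50% block were obtained by regression and interpolation.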

The test system of experiment [2] is Felis catus. The experiment can be described thus: Duration (90%) measured for NMB activity in anesthetized cats. Format: functional. In outline:
(§2)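 Anesthetized, ventilated cats, tibialis anterior twitch evoked by sciatic nerve stimulation at 0.1 Hz; iv doses giving 80-95% block. Onset is injection to the first maximally depressed twitch. Duration is injection to 90% spontaneous recovery relative to predrug twitch.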

In experiment [3] the test system is Felis catus. The experiment can be described thus: Inhibitory potency in anesthetized cats. Format: functional. An outline of the steps: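 Cats of either sex (1.9-2.6 kg), anesthetized i.p. with α-chloralose 80 mg/kg plus pentobarbitone 5 mg/kg and ventilated with room air, 37 ± 1 °C. Sciatic nerve stimulated at 0.1 Hz (0.25-ms supramaximal pulses), tibialis anterior twitch recorded. Increasing doses given iv (jugular) at 30-60-min intervals.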

The subject of experiment [4] is Felis catus. The experiment can be described thus: Recovery time (25-75 %) measured for NMB activity in anesthetized cats. Format: functional, organism-based. In outline: as §2
The species entered for experiment [5] is Gallus gallus. The experiment can be described thus: Dose causing 50% block of muscle twitch in isolated chick biventer cervicis muscle (Increase in baseline tension). The following applies: Muscle tissue, read-out: ED50 (the source's name).
In experiment [6] the test system is Felis catus. The experiment can be described thus: Onset time was measured for NMB activity in anesthetized cats. Format: functional. In outline: as §2
Experiment [7] in a line: (§3) Dose causing 50% block of muscle twitch in isolated chick biventer cervicis muscle. The format is functional. The following applies: Gallus gallus, Muscle tissue; read-out: ED50 (the source's name). An outline of the steps: (§4)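 Isolated chick biventer cervicis nerve-muscle preparation; bath fluid gassed with 5% CO2 in O2, pH 7.4. Motor nerves stimulated at 0.1 Hz with 0.2-ms rectangular pulses at supramaximal voltage to give indirect twitches. Concentration-twitch inhibition lines fitted by least squares, and the concentration producing 50% twitch block (µM) was read off.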

For experiment [8], the species on record is Gallus gallus. The experiment can be described thus: -logED50 value for chick biventer determined. The format is functional. In outline: as §4
The species entered for experiment [9] is Gallus gallus. The description is as §3. Format: functional, Muscle tissue. In outline: as §4
For experiment [10], the species on record is Felis catus. The experiment can be described thus: Inhibition of superior cervical nerve-induced contractions of the nictitating membrane. Format: functional. In outline:
as §1

The species entered for experiment [11] is Felis catus. The experiment can be described thus: Inhibition of stimulated vagus nerve-induced bradycardia. The format is functional. An outline of the steps:
as §1

For experiment [12], the system named is Felis catus. The experiment can be described thus: Inhibitory potency in anesthetized cats, and Onset time is reported. The format is functional. In outline:
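Anesthetized cats (alpha-chloralose/pentobarbitone i.p., ventilated, 37 ± 1 °C). Tibialis anterior twitch evoked via sciatic nerve at 0.1 Hz, 0.25-ms supramaximal pulses. Increasing i.v. (jugular) doses at 30-60-min intervals. ED50 interpolated from log dose lines over 15-85% block. Onset, from injection to first maximally depressed twitch, measured at doses giving 80-95% block.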

Experiment [13] can be described thus: Dose causing 50% block of muscle twitch in isolated chick biventer cervicis muscle (Increase in baseline tension). The following applies: Gallus gallus, Muscle tissue; read-out: ED50 (the source's name).
The subject of experiment [14] is Monkey. The experiment can be described thus: Duration (90%) measured for NMB activity in anesthetized rhesus monkeys. Format: functional, Cercopithecidae. In outline:
(§5)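 Anesthetized, ventilated Rhesus monkeys; iv dosing at 3 × the 90% blocking dose. Onset is injection to the first maximally depressed twitch. Duration is injection to 90% spontaneous recovery versus predrug twitch.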

The subject of experiment [15] is Monkey. The experiment can be described thus: Onset time was measured for NMB activity in anesthetized rhesus monkeys. The format is functional, Cercopithecidae. In outline: as §5
In experiment [16] the test system is Felis catus. The experiment can be described thus: Inhibition of superior cervical nerve-induced contractions of the nictitating membrane in anesthetized cats. Format: functional. An outline of the steps: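 Cats of either sex (1.9-2.6 kg), anesthetized with i.p. alpha-chloralose 80 mg/kg plus pentobarbitone 5 mg/kg, ventilated to keep arterial pH 7.3-7.4, 37 ± 1 °C. Nictitating membrane contractions evoked by cervical sympathetic nerve stimulation, recorded every 100 s. Logarithmically increasing doses injected into the jugular vein at 100-s intervals; 50%-blocking dose obtained by regression and interpolation.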

For experiment [17], the system named is Monkey. The experiment can be described thus: Recovery time (25-75 %) measured for NMB activity in anesthetized rhesus monkeys. The format is functional, organism-based. The note with it: Cercopithecidae. An outline of the steps: as §5
The test system of experiment [18] is Monkey. The experiment can be described thus: Inhibitory potency in anesthetized rhesus monkeys. Format: functional. The note with it: Cercopithecidae, in Macaca mulatta.
Experiment [19] concerns Felis catus. The experiment can be described thus: Inhibition of superior cervical nerve-induced contractions of the nictitating membrane in anesthetized cats; Pre- and post-block increases in twitch tension and short-lived muscle fasciculations 20-30 s after dosing. Format: functional, organism-based. In outline:
as §1

Each structure is given as a SMILES string.

For the molecule `COc1ccc(CC2c3cc(OC)c(OC)cc3CC[N+]2(C)CCC(=O)OCCCCCOC(=O)CC[N+]2(C)CCc3cc(OC)c(OC)cc3C2Cc2ccc(OC)c(OC)c2)cc1OC` (stereo unspecified), the ED50 with Felis catus [1] turned out to be 1.6 µmol/kg; with Felis catus [3] it was 0.1 µmol/kg. The molecule also gave a Duration with Felis catus [2] of 19.4 min. Besides, the Recovery with Felis catus [4] was 5.9 min. The EC50 in the experiment filed under Gallus gallus [5] was 410 nM. For the same molecule, the Onset with Felis catus [6] is reported as 5.8 min.
Consider `C[N+]1(CCNC(=O)C(Cc2ccccc2)NC(=O)C[N+]2(C)CCCCC2)CCOCC1` (stereo unspecified), for which the EC50 in experiment [7] was 407 µM. Further, the pCB50 in the experiment listed under Gallus gallus [8] came to 3.39.
On to `C[N+](C)(C)CC(=O)NCC(=O)NCC[N+]1(C)CCOCC1`, for which the EC50 in the experiment listed under Gallus gallus [9] (Gallus gallus, Muscle tissue, read-out: ED50 (the source's name)) is over 390 µM.
Consider `O=C(C[N+]1(Cc2ccc([N+](=O)[O-])cc2)CCCCC1)NC(Cc1ccccc1)C(=O)NCC[N+]1(Cc2ccc([N+](=O)[O-])cc2)CCOCC1.[Br-].[Br-]` (stereo unspecified), for which the ED50 in the experiment filed under Felis catus [10] was over 11.2 µmol/kg; in the experiment listed under Felis catus [11], 0.8 µmol/kg; in the experiment on Felis catus [3] it was 10.1 µmol/kg; in the experiment filed under Gallus gallus [9], 19.8 µM.
In the case of `CC(=O)O[C@H]1C[C@@H]2CC[C@@H]3[C@H](CC[C@@]4(C)[C@H]3C[C@H]([N+]3(C)CCCCC3)[C@@H]4OC(C)=O)[C@@]2(C)C[C@@H]1[N+]1(C)CCCCC1` [PANCURONIUM], the ED50 with Felis catus [1] came to 0.07 µmol/kg; with Felis catus [12], 0.03 µmol/kg. This molecule also showed a Duration in the experiment with Felis catus [2] of 11.7 min. Moreover, the pCB50 in the experiment filed under Gallus gallus [8] worked out at 6.7. In addition, in the experiment on Felis catus [4], the Recovery was 4 min. In addition, the EC50 in experiment [13] was found to be 200 nM. In the experiment with Felis catus [6], this molecule returned an Onset of 4.1 min.
As for `C=CC[N+]1([C@H]2C[C@H]3[C@@H]4CC[C@H]5C[C@H](O)[C@@H](N6CCOCC6)C[C@]5(C)[C@H]4CC[C@]3(C)[C@H]2OC(C)=O)CCCC1` [ROCURONIUM], the ED50 stood at 2.17 µmol/kg in the experiment on Felis catus [1], 0.25 µmol/kg with Felis catus [12] and 0.16 µmol/kg in the experiment with Felis catus [16]. Moreover, the Duration in the experiment with Monkey [14] turned out to be 13.6 min; in the experiment with Felis catus [2], 8.3 min. Also, the Onset in the experiment with Monkey [15] was 3.1 min; in the experiment with Felis catus [6], 2 min. The same molecule showed a pCB50 in the experiment filed under Gallus gallus [8] of 6.12. In addition, the Recovery with Felis catus [4] worked out at 2.9 min; in the experiment with Monkey [17] it was 5 min. Further, the EC50 in experiment [13] stood at 760 nM.
The molecule `C[N+](C)(C)CCOC(=O)CCC(=O)OCC[N+](C)(C)C` [SUXAMETHONIUM] yielded an ED90 with Monkey [18] of 5.04 µmol/kg. Besides, the Duration is 9.7 min in the experiment on Monkey [14] and 5.7 min in the experiment on Felis catus [2]. Also, the ED50 was 0.11 µmol/kg in the experiment with Felis catus [3]; “Pre- and post-block increases in twitch tension and short-lived muscle fasciculations 20-30 s after dosing” in the experiment on Felis catus [19]. Further, the Onset with Monkey [15] came to 1.5 min; in the experiment with Felis catus [6], 1.7 min. In addition, the results for the Recovery in the experiment with Felis catus [4] and with Monkey [17] were 1.9 min and 2.9 min, respectively. Besides, the EC50 in the experiment listed under Gallus gallus [5] was determined as 540 nM.
